RGS16-Gao HTS = modulators of RGS16 binding to Galphao, primary screen, biochemical, human proteins, multiplexed bead flow cytometry | bead-based flow cytometry RGS16-Galphao binding, fluorescence; actives lie on both sides | binding response (% of control), % at 10 µM | actives 0.38% (n = 220,000) | AID 1441, 2008;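 also: Galphao activated by GDP with aluminum fluoride before binding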
Target sequence (O15492 whole entry, looked up): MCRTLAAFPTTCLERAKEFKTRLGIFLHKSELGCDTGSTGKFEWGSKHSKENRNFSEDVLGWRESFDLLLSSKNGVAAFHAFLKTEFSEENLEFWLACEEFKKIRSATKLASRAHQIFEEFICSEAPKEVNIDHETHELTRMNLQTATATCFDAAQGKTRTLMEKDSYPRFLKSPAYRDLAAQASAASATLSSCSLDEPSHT
Target sequence (P09471 whole entry, looked up): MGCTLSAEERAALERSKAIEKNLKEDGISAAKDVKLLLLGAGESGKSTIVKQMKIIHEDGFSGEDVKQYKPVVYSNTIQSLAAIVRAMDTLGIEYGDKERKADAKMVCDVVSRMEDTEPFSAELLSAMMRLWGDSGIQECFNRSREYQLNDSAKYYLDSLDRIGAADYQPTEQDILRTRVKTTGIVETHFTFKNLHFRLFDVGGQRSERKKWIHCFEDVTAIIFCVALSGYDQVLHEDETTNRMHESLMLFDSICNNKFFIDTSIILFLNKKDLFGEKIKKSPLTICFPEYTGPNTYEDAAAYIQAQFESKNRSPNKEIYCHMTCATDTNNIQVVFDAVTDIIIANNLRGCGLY
RGS7-Gao = RGS7-Galphao binding modulators, primary screen, biochemical, multiplexed bead flow cytometry; actives 0.35% (n = 220,000); actives lie on both sides; AID 1439, 2008; Guanine nucleotide-binding protein G(o) subunit alpha (Homo sapiens), P09471; binding response (% of control), % at 10 µM; in the data active = binding response below about 49% or above about 150%; inconclusive = no clear call, values can overlap the other calls; inactive = in between;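 also: fluorescent Galphao held in activated GDP-AlF4 state binding bead-coupled RGS7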
Target sequence (P09471 whole entry, looked up): as above
RGS8-Gao reg = RGS8-Galphao binding modulators, primary screen, biochemical, multiplexed bead flow cytometry. Guanine nucleotide-binding protein G(o) subunit alpha (Homo sapiens), P09471. actives lie on both sides. response (percent of control binding), % at 10 µM. actives 0.34% (n = 220,000); in the data active = response below about 60% or above about 140%; inactive = in between;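 also: Galphao activated as the GDP aluminium fluoride complex binding bead-coupled RGS8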
Calb biofilm kill = clotrimazole potentiators killing C. albicans biofilm, primary screen, 4-compound mixtures; C. albicans biofilm persisters + clotrimazole, fluorescence viability; primary screen in compound mixtures of four per well; inhibition, % at 7.6 µM; actives 0.02% (n = 120,000); AID 1242, 2008;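 active = inhibition above 30.3% in the primary screen of four-compound pools, then above 30% when the compound was retested; inconclusive = passed the primary limit but could not be retested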;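 also: compounds exposed to preformed 24 h biofilms for 48 h; 0% = untreated biofilm control and 100% = clotrimazole plus chlorhexidine kill blank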
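Test system: C. albicans CAF4-2 wild-type biofilms; buffer or medium: RPMI/MOPS medium, pH 7.0; schedule: 24 h biofilm formation, then 48 h compound exposure, 37 °C; detection: Alamar Blue fluorescence; measure: percent inhibition of biofilm viability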
RGS4-Gao reg = modulators of RGS4 binding to Galphao, primary screen, biochemical, multiplexed bead flow cytometry. actives 0.33% (n = 220,000). Guanine nucleotide-binding protein G(o) subunit alpha (Homo sapiens), P09471. actives lie on both sides. AID 1415, 2008. binding response (% of control), % at 10 µM; in the data active = binding response below about 49% or above about 150%; inactive = in between;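 also: fluorescent Galphao activated with aluminum fluoride binding bead-coupled RGS4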
RGS4-Gao HTS = modulators of RGS–Galpha-o binding, primary screen, biochemical, multiplexed beads, flow cytometry, RGS4/7/8/16/19 | shares compounds with RGS16-Gao HTS | multiplexed bead flow cytometry | RGS4–Galpha-o binding response, % at 10 µM | actives 99% (n = 1,600) | AID 1504, 2009;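 also: fluorescently labeled Galpha-o bound to GDP with aluminium fluoride binding biotinylated RGS beads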
Avidin counter = disruption of biotin probe capture by avidin, counter-screen for RGS protein interaction modulators, biochemical, flow cytometry, bead-based; inhibition, % at 10 µM; shares compounds with RGS16-Gao HTS; AID 1783, 2009; streptavidin beads, fluorescein-biotin binding; 1,700 tested, under 10 active;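 active = inhibition above 50%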;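 also: median green fluorescence of gated singlet beads compared with DMSO control wells; 0% = DMSO wells and 100% = complete loss of bead fluorescence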
RGS8-Gao confirm = RGS8-Galphao binding modulators, confirmation, biochemical, multiplexed bead flow cytometry, single concentration. shares compounds with RGS16-Gao HTS. bead-based flow cytometry RGS8-Galphao binding, fluorescence; actives lie on both sides. binding response (% of control), % at 10 µM. actives 3% (n = 1,700); in the data active = binding response below about 72% or above about 130%; inactive = in between;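 also: Galphao activated as GDP AlF4 complex before binding bead RGS8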
RGS7-Gao single = RGS7-Galphao binding modulators, confirmation, biochemical, multiplexed bead flow cytometry, single concentration; response (percent of control binding), % at 10 µM; actives 7.8% (n = 1,700); bead-based flow cytometry RGS7-Galphao binding; actives lie on both sides; shares compounds with RGS16-Gao HTS; in the data active = response below about 75% or above about 130%; inactive = in between;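 also: fluorescent Galphao activated with GDP and aluminum fluoride binding bead-coupled RGS7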
RGS16-Gao single = modulators of RGS16-Galphao protein binding, confirmation, biochemical, single concentration, multiplexed bead flow cytometry; bead-based flow cytometry; actives lie on both sides; response (% of control binding), % at 10 µM; shares compounds with RGS16-Gao HTS; actives 4% (n = 1,700); AID 1838, 2009; in the data active = response below about 74% or above about 130%; inactive = in between;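 also: Galphao activated as the GDP aluminium fluoride complex binding bead-coupled RGS16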
RGS4-Gao confirm = modulators of RGS4-Galphao protein binding, confirmation, biochemical, single concentration, multiplexed bead flow cytometry. AID 1840, 2009. actives lie on both sides. binding response (% of control), % at 10 µM. shares compounds with RGS16-Gao HTS. actives 4% (n = 1,700); in the data active = binding response below about 74% or above about 130%; inactive = in between
RGS19-Gao conf = regulators of RGS19-Galphao binding, confirmation, biochemical, single point, multiplexed bead flow cytometry; shares compounds with RGS16-Gao HTS; bead-based flow cytometry RGS19-Galphao binding; actives lie on both sides; response (percent of control binding), % at 10 µM; actives 5% (n = 1,700); in the data active = response below about 50% or above about 160%; inactive = in between;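 also: 100% = no compound control and 0% = blank background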
Active calls of the source: *; ? = inconclusive; / = not tested or not shown; [ ] = dose if it differs, or a comment. Most compounds without a hit are left out; they make up all but 0.74% or so of the library. Unless noted, no rule for the calls is given here.

SMILES	RGS16-Gao HTS	RGS7-Gao	RGS8-Gao reg	Calb biofilm kill	RGS4-Gao reg	Avidin counter	RGS8-Gao confirm	RGS7-Gao single	RGS16-Gao single	RGS4-Gao confirm	RGS19-Gao conf	others
Nc1c([N+](=O)[O-])cc(F)c(N2CCNCC2)c1Br	40	39*	52*	8	44*	0	104	101	104	99	89
O=C(CCC(=O)N1CCC2(CC1)OCCO2)Nc1nnc(C2CCCCC2)s1	101	?	98	13	100	/	/	/	/	/	/
CCOP(=O)(OCC)C(O)c1ccc(OC)cc1 (centres undefined)	/	/	/	10	/	1	96	87	93	91	69
Cc1ccc(C(=O)N[C@@H](C)CN2C3=NC[C@H](Cc4ccccc4)N3C[C@H]2Cc2ccc(O)cc2)cc1Br	77	?	91	19	73	/	/	/	/	/	/
Cc1cccc(N2C(=O)NC(=O)/C(=C\c3cccn3-c3ccc(Cl)cc3)C2=O)c1	95	233*[activator]	89	/	129	/	/	/	/	/	/	RGS4-Gao HTS=129*
O=C(NC12CC3CC(CC(C3)C1)C2)OC1CN2CCC1CC2 (centres undefined)	128	?	101	18	167*[activator]	1	100	102	99	100	100
O=c1[nH]c(=S)n(Cc2ccco2)c(O)c1C=NCc1cccs1	/	/	/	/	/	-1	87	53*	74*	66*	47*
CCOC(=O)N1CCC(NC(=O)CCc2nc(C3=CCN(C)CC3)no2)CC1	109	190*[activator]	101	/	125	/	/	/	/	/	/	RGS4-Gao HTS=125*
O=C(O)CCC(=O)NCCC1=c2ccccc2=N/C1=C\c1c(O)n(Cc2ccc(F)cc2)c(=S)[nH]c1=O	81	?	88	12	89	/	/	/	/	/	/
COc1ccc(-n2c(O)c(C=NCCN(C)C)c(=O)[nH]c2=O)cc1	101	?	100	23	100	/	/	/	/	/	/
COc1ccc(C(O)P(=O)(OC(C)C)OC(C)C)cc1 (centres undefined)	103	?	99	16	107	/	/	/	/	/	/
Cc1ccc(C(=O)N[C@@H](C)CN2C3=NC[C@@H](Cc4ccccc4)N3C[C@H]2Cc2ccc(O)cc2)cc1Br	9.1*	5.7*	18*	15	17*	2	103	103	99	103	96
Cc1nonc1OCCNCCNc1ccc([N+](=O)[O-])c2cccnc12	107	100	102	13	100	/	/	/	/	/	/
COC(=O)c1cc(C(O)(C(=O)OC)C(F)(F)F)c(/N=C/N(C)C)s1 (centres undefined)	101	96	101	/	100	/	/	/	/	/	/
O=C(CF)NC(NC(=S)Nc1ccccc1O)C(Cl)(Cl)Cl (centres undefined)	99	101	101	14	99	/	/	/	/	/	/
COc1ccc(C(c2c(O)c3ccccc3oc2=O)c2c(C)n(C)n(-c3ccccc3)c2=O)cc1 (centres undefined)	92	94	100	8	96	/	/	/	/	/	/
COc1ccc(NP(=O)(Nc2ccc(OC)cc2)Oc2ccccc2)cc1	106	104	98	23	100	/	/	/	/	/	/
Clc1cc(Cl)cc(NC2=NCCS2)c1	-17*	?	17*	0	-29*	0	103	106	102	106	98
O=P(Nc1ccccc1)(Nc1ccccc1)Oc1ccccc1	10*	81	62	12	80	0	99	106	103	105	106	RGS4-Gao HTS=80*
O=C1/C(=C/c2cc3c(cc2Cl)OCO3)N2CCC1CC2	103	98	100	10	101	/	/	/	/	/	/
Cc1c(C(c2ccc(F)cc2)c2c(O)c3ccccc3oc2=O)c(=O)n(-c2ccccc2)n1C (centres undefined)	84	38*	46*	10	67	0	108	110	113	106	112	RGS4-Gao HTS=67*
c1ccc(CCn2nnnc2CN2CCC(n3nnc4ccccc43)CC2)cc1	434	128	161*[activator]	/	131	-1	105	105	105	103	106	RGS4-Gao HTS=131*
CC1Oc2cc3c(-c4c(O)cc(O)c5c(O)c6c(cc45)OC(C)C(C)C6=O)c(O)cc(O)c3c(O)c2C(=O)C1C (centres undefined)	15*	?	36*	11	14*	/	/	/	/	/	/
O=C(O)CC1OCC=C2CN3CCC45C6=CC(=O)C(=O)C([N+](=O)[O-])=C6NC4C1C2CC35 (centres undefined)	47	?	69	21	46*	-1	99	97	97	101	98
O=c1[nH]c(=O)n(Cc2ccco2)c(O)c1C=NCc1cccs1	95	95	97	/	96	/	/	/	/	/	/
Cc1ccc(C(=O)NC(O)C(Cl)(Cl)Cl)cc1 (centres undefined)	105	99	104	12	103	/	/	/	/	/	/
COc1ccc(OC)c(CN2CCCC(C(=O)c3sccc3C)C2)c1 (centres undefined)	99	?	102	34	102	/	/	/	/	/	/
CC(C)N1C(=O)CC2(CC[N+](C)(CCOC(=O)C(O)(c3ccccc3)c3ccccc3)CC2)C1=O (centres undefined)	25*	27*	32*	/	32*	3	104	102	101	102	85

Assay outcomes (PubChem BioAssay)
